Counter-ions that a name gives are not always drawn. Active and inactive are the calls of the source. The calls are words filed in the database; no cut-off is given here.
Legend:
NCI-H23 [1] = test: Cytotoxicity against human NCI-H23 cells by colorimetric method; type: functional, cell-based
NCI-H23 [2] = test: Potency index, ratio of adriamycin IC50 to compound IC50 for human NCI-H23 cells by colorimetric method; type: functional
In short: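 Growth inhibition of cancer cells read by a colorimetric method with slight modifications. IC50 is the concentration giving 50% reduction in cell growth, computed by the Probits method and averaged over three independent experiments. The index is the reference drug's IC50 divided by the compound's IC50 in the same cell line.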

SW-620 [3] = test: Cytotoxicity against human SW620 cells by colorimetric method; type: functional, cell-based
Histone deacetylase = test: Inhibition of HDAC in human HeLa nuclear extract using fluoroscence-labeled acetylated peptide as substrate by fluorometric assay; type: subcellular, Nucleus
PC-3 = test: Cytotoxicity against human PC3 cells by colorimetric method; type: functional, cell-based
[4] = molecular target: T1, Protein deacetylase HDAC6 (Homo sapiens, UniProt Q9UBN7); test: Inhibition of HDAC6 (unknown origin)
T1 sequence (Q9UBN7 whole entry): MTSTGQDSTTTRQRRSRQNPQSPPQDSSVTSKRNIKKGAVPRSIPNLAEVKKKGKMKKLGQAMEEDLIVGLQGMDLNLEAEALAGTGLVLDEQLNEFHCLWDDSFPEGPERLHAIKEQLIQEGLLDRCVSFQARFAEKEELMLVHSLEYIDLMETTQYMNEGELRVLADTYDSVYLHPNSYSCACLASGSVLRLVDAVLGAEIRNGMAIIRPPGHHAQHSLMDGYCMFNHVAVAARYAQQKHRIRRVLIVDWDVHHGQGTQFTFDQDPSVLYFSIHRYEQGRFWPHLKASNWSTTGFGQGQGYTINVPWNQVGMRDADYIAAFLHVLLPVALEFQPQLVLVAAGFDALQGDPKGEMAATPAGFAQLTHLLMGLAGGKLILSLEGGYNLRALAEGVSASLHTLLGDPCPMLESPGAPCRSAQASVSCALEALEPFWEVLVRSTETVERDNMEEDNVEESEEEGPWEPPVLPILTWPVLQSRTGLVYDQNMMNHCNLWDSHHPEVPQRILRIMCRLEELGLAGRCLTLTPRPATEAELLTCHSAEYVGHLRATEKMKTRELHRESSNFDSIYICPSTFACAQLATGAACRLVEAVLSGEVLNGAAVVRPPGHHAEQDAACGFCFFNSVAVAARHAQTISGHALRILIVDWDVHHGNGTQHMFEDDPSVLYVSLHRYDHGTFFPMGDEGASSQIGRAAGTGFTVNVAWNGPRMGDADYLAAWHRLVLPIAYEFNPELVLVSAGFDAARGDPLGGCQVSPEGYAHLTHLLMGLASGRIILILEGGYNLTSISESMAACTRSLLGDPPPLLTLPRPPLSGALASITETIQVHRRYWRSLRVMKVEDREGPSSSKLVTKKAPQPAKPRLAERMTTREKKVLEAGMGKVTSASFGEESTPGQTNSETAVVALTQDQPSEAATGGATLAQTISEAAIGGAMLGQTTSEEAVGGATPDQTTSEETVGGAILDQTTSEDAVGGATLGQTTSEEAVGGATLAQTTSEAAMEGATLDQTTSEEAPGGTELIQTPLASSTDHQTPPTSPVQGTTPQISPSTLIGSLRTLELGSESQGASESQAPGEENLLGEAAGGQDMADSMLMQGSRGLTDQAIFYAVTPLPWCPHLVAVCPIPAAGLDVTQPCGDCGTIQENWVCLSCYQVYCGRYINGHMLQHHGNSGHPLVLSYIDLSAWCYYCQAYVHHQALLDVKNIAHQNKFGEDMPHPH

Homo sapiens = species: Homo sapiens; test: Selectivity index, ratio of IC50 for HDAC2 (unknown origin) to IC50 for HDAC6 (unknown origin)
Histone deacetylase 2 = Histone deacetylase 2 (Homo sapiens, UniProt Q92769); test: Inhibition of HDAC2 (unknown origin)
Sequence of Histone deacetylase 2 (Q92769 whole entry): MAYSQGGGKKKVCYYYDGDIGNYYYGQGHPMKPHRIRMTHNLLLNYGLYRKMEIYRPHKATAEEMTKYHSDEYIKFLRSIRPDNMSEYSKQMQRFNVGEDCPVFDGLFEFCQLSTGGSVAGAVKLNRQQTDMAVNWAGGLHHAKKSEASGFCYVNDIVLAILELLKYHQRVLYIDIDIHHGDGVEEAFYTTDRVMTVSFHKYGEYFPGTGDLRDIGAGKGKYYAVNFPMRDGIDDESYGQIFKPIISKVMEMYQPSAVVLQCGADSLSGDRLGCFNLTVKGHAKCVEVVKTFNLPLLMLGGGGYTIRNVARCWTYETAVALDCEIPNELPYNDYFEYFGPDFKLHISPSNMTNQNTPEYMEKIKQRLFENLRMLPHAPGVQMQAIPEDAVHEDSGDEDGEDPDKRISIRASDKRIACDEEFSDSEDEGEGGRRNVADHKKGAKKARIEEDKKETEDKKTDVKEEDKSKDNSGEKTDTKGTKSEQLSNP

SW-620 [5] = test: Induction of cell cycle arrest in human SW-620 cells assessed as accumulation at G0/G1 phase by flow cytometry; type: functional, cell-based
SW-620 [6] = test: Induction of apoptosis in human SW620 cells assessed as early apoptotic cells by flow cytometry; type: functional, cell-based
SW-620 [7] = test: Induction of cell cycle arrest in human SW-620 cells assessed as accumulation at S phase by flow cytometry; type: functional, cell-based

| Structure (SMILES) | IC50 (NCI-H23 [1]) [nM] | Ratio IC50 (NCI-H23 [2]) | IC50 (SW-620 [3]) [nM] | IC50 (Histone deacetylase) [nM] | IC50 (PC-3) [nM] | IC50 [4] [nM] | Ratio IC50 (Homo sapiens) | IC50 (Histone deacetylase 2) [nM] | Activity (SW-620 [5]) | Activity (SW-620 [6]) | Activity (SW-620 [7]) |
| --- | --- | --- | --- | --- | --- | --- | --- | --- | --- | --- | --- |
| COc1ccc2c(c1)/C(=C1/Nc3ccccc3/C1=N\O)C(=O)N2Cc1ccc(/C=C/C(=O)NO)cc1 | 50 | <=10 | 40 | 5 | 30 |  |  |  |  |  |  |
| O=C(CCCCCCN1C(=O)/C(=C2\Nc3ccccc3\C2=N/O)c2cc(Br)ccc21)NO | 9 | <=10 | 90 | 4 | 30 |  |  |  |  |  |  |
| O=C(NO)c1ccc(CN2C(=O)/C(=C3\Nc4ccccc4\C3=N/O)c3cc(F)ccc32)cc1 | 30 | <=10 | 20 | 218 | 50 | 43 | 4.5 | 194 |  |  |  |
| O=C(NO)c1ccc(CN2C(=O)/C(=C3\Nc4ccccc4\C3=N/O)c3cc(Cl)ccc32)cc1 | 50 | <=10 | 60 | 174 | 50 | 16 | 11.7 | 187 |  |  |  |
| O=C(/C=C/c1ccc(CN2C(=O)/C(=C3\Nc4ccccc4\C3=N/O)c3cc(F)ccc32)cc1)NO | 8 | <=10 | 50 | 422 | 50 |  |  |  |  |  |  |
| COc1ccc2c(c1)/C(=C1/Nc3ccccc3/C1=N\O)C(=O)N2CCCCCCC(=O)NO | 70 | <=10 | 30 | 21 | 50 |  |  |  |  |  |  |
| O=C(/C=C/c1ccc(CN2C(=O)/C(=C3\Nc4ccccc4\C3=N/O)c3ccccc32)cc1)NO | 9 | <=10 | 50 | 95 | 50 |  |  |  | Active | Active | Active |
| Cc1ccc2c(c1)/C(=C1/Nc3ccccc3/C1=N\O)C(=O)N2CCCCCCC(=O)NO | 10 | <=10 | 50 | 18 | 80 |  |  |  |  |  |  |
| O=C1Nc2ccccc2/C1=C1/Nc2ccccc2/C1=N\O | 11200 |  | 13500 |  | 15800 |  |  |  |  |  |  |
| O=C(/C=C/c1ccc(CN2C(=O)/C(=C3\Nc4ccccc4\C3=N/O)c3cccc(Cl)c32)cc1)NO | 50 | <=10 | 60 | 604 | 90 |  |  |  |  |  |  |
| COc1cccc2c1C(=O)c1c(O)c3c(c(O)c1C2=O)C[C@@](O)(C(=O)CO)C[C@@H]3O[C@H]1C[C@H](N)[C@H](O)[C@H](C)O1 [DOXORUBICIN HYDROCHLORIDE] | 90 |  | 90 |  | 90 |  |  |  |  |  |  |
| O=C(/C=C/c1ccc(CN2C(=O)/C(=C3\Nc4ccccc4\C3=N/O)c3cc(Br)ccc32)cc1)NO | 9 | <=10 | 60 | 183 | 90 |  |  |  |  |  |  |
| O=C(CCCCCCN1C(=O)/C(=C2\Nc3ccccc3\C2=N/O)c2cc(F)ccc21)NO | 8 | <=10 | 80 | 14 | 12 |  |  |  |  |  |  |
| O=C(CCCCCCN1C(=O)/C(=C2\Nc3ccccc3\C2=N/O)c2cccc(Cl)c21)NO | 50 | <=10 | 90 | 7 | 30 |  |  |  |  |  |  |
| O=C(CCCCCCN1C(=O)/C(=C2\Nc3ccccc3\C2=N/O)c2ccccc21)NO | 90 | <=10 | 90 | 22 | 50 |  |  |  |  | Active |  |
| Cc1ccc2c(c1)/C(=C1/Nc3ccccc3/C1=N\O)C(=O)N2Cc1ccc(C(=O)NO)cc1 | 10 | <=10 | 30 | 5 | 90 | 20 |  | 21 |  |  |  |
| O=C(NO)c1ccc(CN2C(=O)/C(=C3\Nc4ccccc4\C3=N/O)c3ccccc32)cc1 | 70 | <=10 | 70 | 195 | 60 | 7 | 29 | 205 | Active |  |  |
| O=C(NO)c1ccc(CN2C(=O)/C(=C3\Nc4ccccc4\C3=N/O)c3cccc(Cl)c32)cc1 | 60 | <=10 | 90 | 71 | 60 | 49 |  | 88 |  |  |  |
| O=C(NO)c1ccc(CN2C(=O)/C(=C3\Nc4ccccc4\C3=N/O)c3cc(Br)ccc32)cc1 | 7 | <=10 | 70 | 39 | 50 | 24 |  | 75 |  |  |  |
| COc1ccc2c(c1)/C(=C1/Nc3ccccc3/C1=N\O)C(=O)N2Cc1ccc(C(=O)NO)cc1 | 90 | <=10 | 40 | 25 | 30 | 30 |  | 31 |  |  |  |
| O=C(/C=C/c1ccc(CN2C(=O)/C(=C3\Nc4ccccc4\C3=N/O)c3cc(Cl)ccc32)cc1)NO | 7 | <=10 | 80 | 318 | 60 |  |  |  |  |  |  |
| O=C(CCCCCCN1C(=O)/C(=C2\Nc3ccccc3\C2=N/O)c2cc(Cl)ccc21)NO | 30 | <=10 | 60 | 3 | 90 |  |  |  |  |  |  |
| O=C(CCCCCCC(=O)Nc1ccccc1)NO |  |  |  |  |  |  |  |  |  | Active |  |
| Cc1ccc2c(c1)/C(=C1/Nc3ccccc3/C1=N\O)C(=O)N2Cc1ccc(/C=C/C(=O)NO)cc1 | 10 | <=10 | 50 | 20 | 60 |  |  |  |  |  |  |
